Screens as filed in PubChem BioAssay.
FN deposit inh: inhibitors of fibronectin matrix deposition, primary screen, AH1F cells, Alexa488-fibronectin fluorescence, plate reader; inhibition, % at 12.6 µM; 350,000 compounds, 0.086% hits; AH1F fibroblasts, overnight;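 active = mean inhibition across replicates of 30% or more, regardless of how many single replicates reach that level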
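Material – AH1F fibroblast monolayer, labelled fibronectin deposition · Reagent – labelled fibronectin 24 nM · Timing – 1 h adhesion, overnight exposure · Measured by – fluorescence at 485 nm excitation, 525 nm emission · Read-out – inhibition of fibronectin deposition signal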
ABHD5-PLIN5 inh: ABHD5-PLIN5 interaction inhibitors, primary screen, cell lysate, split luciferase complementation, luminescence. Split G. princeps luciferase complementation, 4 h. Perilipin-5 (Homo sapiens) + 1-acylglycerol-3-phosphate O-acyltransferase ABHD5 (Homo …. inhibition, % at 4 µM. 360,000 compounds, 0.78% hits. AID 602281, 2012;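 active = inhibition above the mean inhibition across every tested compound plus 3 SD, cut at about 22% in these data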
Target sequence (Q00G26 whole entry, looked up): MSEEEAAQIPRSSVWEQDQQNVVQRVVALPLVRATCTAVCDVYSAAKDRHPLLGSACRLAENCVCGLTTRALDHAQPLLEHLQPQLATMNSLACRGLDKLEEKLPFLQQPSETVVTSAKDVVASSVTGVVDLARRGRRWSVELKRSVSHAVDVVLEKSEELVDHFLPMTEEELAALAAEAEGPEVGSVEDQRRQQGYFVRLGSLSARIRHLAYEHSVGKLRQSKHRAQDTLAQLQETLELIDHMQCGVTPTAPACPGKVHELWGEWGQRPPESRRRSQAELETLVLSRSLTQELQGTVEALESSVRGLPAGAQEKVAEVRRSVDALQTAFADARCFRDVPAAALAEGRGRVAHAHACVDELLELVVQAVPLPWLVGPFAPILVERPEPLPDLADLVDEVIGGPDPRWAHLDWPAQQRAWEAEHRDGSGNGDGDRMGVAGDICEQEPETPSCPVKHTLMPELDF
Target sequence (Q8WTS1 whole entry, looked up): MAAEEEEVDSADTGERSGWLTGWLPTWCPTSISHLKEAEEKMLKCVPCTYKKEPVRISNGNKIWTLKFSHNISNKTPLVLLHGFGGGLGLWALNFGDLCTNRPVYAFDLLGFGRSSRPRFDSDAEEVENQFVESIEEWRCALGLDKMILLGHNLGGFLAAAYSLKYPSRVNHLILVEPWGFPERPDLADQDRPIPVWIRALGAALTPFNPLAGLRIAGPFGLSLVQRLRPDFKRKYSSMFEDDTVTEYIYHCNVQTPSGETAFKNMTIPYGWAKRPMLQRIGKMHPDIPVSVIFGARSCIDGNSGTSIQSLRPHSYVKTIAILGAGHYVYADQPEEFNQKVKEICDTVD
A3A deaminase: APOBEC3A ssDNA deaminase inhibitors, primary screen, selectivity assay for APOBEC3G inhibitor project, biochemical, FAM/TAMRA oligo cleavage fluorescence; DNA dC->dU-editing enzyme APOBEC-3A (Homo sapiens), P31941; recombinant A3A, FAM/TAMRA ssDNA deamination fluorescence; inhibition, % at 20 µM; 330,000 compounds, 0.41% hits; AID 493011, 2011;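 active = at least 40% inhibition at 20 µM here, with at most 30% in a related deaminase screen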
A3G deaminase: APOBEC3G DNA deaminase inhibitors, primary screen, biochemical, fluorescence, single-stranded DNA substrate, uHTS; AID 493012, 2011; 330,000 compounds, 0.28% hits; DNA dC->dU-editing enzyme APOBEC-3G (Homo sapiens), Q9HC16; recombinant A3G, ssDNA deamination FAM/TAMRA fluorescence; inhibition, % at 20 µM;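 active = inhibition of at least 40% at 20 µM, with no more than 30% in the related APOBEC3A deaminase screen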
APOBEC3A confirm: APOBEC3A deaminase inhibitors, retest, confirmation, selectivity assay for APOBEC3G inhibitor project, biochemical, single concentration, fluorescence readout | shares compounds with A3A deaminase | recombinant A3A, ssDNA deaminase UDG fluorescence assay | 1,400 compounds, 63% hits | inhibition, % at 20 µM;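 active = inhibition reaching a set limit, 80% of the first screen's cutoff, at 20 µM in any replicate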
UDG A3A counter: E. coli UDG inhibitors, confirmation, counter-screen for APOBEC3A inhibitor project, biochemical, single concentration, fluorescence, FAM/TAMRA oligo; shares compounds with A3A deaminase; UDG counterscreen, FAM/TAMRA uracil oligo fluorescence; inhibition, % at 20 µM; 1,000 tested, under 10 active; AID 504714, 2011; call rule not given here
Of the large screens only hits and unclear results are named; the others gave an inactive call (follow-up assays come after a bar, where shown). Compounds with a hit are over-represented: about 1.2% of the library has one in this group of screens.

CC1CCN(CCOc2cccc(Br)c2)CC1	none
C[C@H]1CCCCO[C@H](CN(C)S(=O)(=O)c2ccccc2)[C@@H](C)CN([C@@H](C)CO)C(=O)c2cc(NS(=O)(=O)c3ccc(F)cc3)ccc2O1	none (no result: ABHD5-PLIN5 inh, A3A deaminase, A3G deaminase)
COC(=O)C1=C(C)N(Cc2ccccc2)C(=NCCN2CCOCC2)N[C@H]1CCc1ccccc1	none
CS(=O)(=O)Nc1ccc2c(c1)[C@@H]1C[C@@H](CC(=O)N3CCCCC3)O[C@H](CO)[C@@H]1O2	none (no result: ABHD5-PLIN5 inh, A3A deaminase, A3G deaminase)
CC(=O)Nc1ccc2c(COC(=O)CC3Sc4ccccc4NC3=O)cc(=O)oc2c1 (configuration not stated)	A3A deaminase 50.0 | APOBEC3A confirm 50.9 | UDG A3A counter inactive
Cc1ccc(/C=N/Nc2nc(N3CCOCC3)nc(N3CCOCC3)n2)o1	A3A deaminase 52.6 | APOBEC3A confirm 32.8 | UDG A3A counter inactive
CC(=O)Nc1ccc(NC(=O)C2CC(=O)N(Cc3ccco3)C2)cc1 (configuration not stated)	A3A deaminase 47 | APOBEC3A confirm inactive | UDG A3A counter inactive
O=C(NCc1ccccc1F)c1cc(=O)[nH]c2ccccc12	none
Cc1cccc(S(=O)(=O)N[C@@H]2CC[C@H](CCNC(=O)c3cnccn3)O[C@@H]2CO)c1	none (no result: ABHD5-PLIN5 inh, A3A deaminase, A3G deaminase)
O=C(C[C@@H]1CC[C@@H]2[C@H](COC[C@H](O)CN2Cc2ccc3c(c2)OCO3)O1)N1CCCCC1	none (no result: ABHD5-PLIN5 inh, A3A deaminase, A3G deaminase)
Cc1ccc(Cl)cc1N1CCN(c2cccc[n+]2C)CC1	A3A deaminase 46.5 | APOBEC3A confirm inactive
COc1ccc(CNC(=O)Cn2ncn3c(cc4ccccc43)c2=O)cc1	none
C=C(C(=O)c1ccccc1)C(C)CC(=O)c1ccccc1 (configuration not stated)	none
CCN1C(=NCCCOC(C)C)N[C@@H](CCc2ccccc2)[C@H](C(=O)NCCCOC(C)C)[C@H]1C	A3A deaminase 42 | APOBEC3A confirm 58 | UDG A3A counter inactive
CC(=O)N1CCN(CCN(CC2C(C)C=C(C)CC2C)C(C)=O)CC1 (configuration not stated)	none (no result: FN deposit inh)
COc1ccc2c(c1)[N+](C)(C)C(C)(C)C=C2C	A3A deaminase 56 | APOBEC3A confirm 82 | UDG A3A counter inactive
O=C(CN1C(=O)S/C(=C\c2ccc(-c3cc(C(=O)O)ccc3Cl)o2)C1=O)Nc1ccc2c(c1)OCO2	A3A deaminase 50 | APOBEC3A confirm inactive | UDG A3A counter inactive
COc1ccccc1OCC(=O)Nc1ccc(Cl)cc1	none
CC(C)C(NC(=O)c1ccc2c(c1)OCO2)C(=O)N/N=C\c1ccco1 (configuration not stated)	A3A deaminase 47.6 (no result: FN deposit inh) | APOBEC3A confirm 52.2 | UDG A3A counter inactive
O=C(N/N=C\C=C\c1ccc2c(c1)OCO2)c1cccnc1	A3A deaminase 45.1 | APOBEC3A confirm inactive | UDG A3A counter inactive
COc1ccc2c(c1)C(C)=CC(C)(C)N2S(=O)(=O)c1ccc(C)cc1	none
O=C(CSc1nccc(=O)[nH]1)N1N=C2/C(=C/c3ccco3)CCCC2C1c1ccco1 (configuration not stated)	A3A deaminase 46 (no result: FN deposit inh) | APOBEC3A confirm 34 | UDG A3A counter inactive
CC12CC3(C)CC(C)(C1)CC(C(=O)NCC(=O)O)(C2)C3	A3A deaminase 49.9 | APOBEC3A confirm inactive | UDG A3A counter inactive
CO[C@H]1CN(C)C(=O)c2cc(NS(C)(=O)=O)ccc2OC[C@H](C)NC[C@H]1C	none (no result: ABHD5-PLIN5 inh, A3A deaminase, A3G deaminase)
C#CCSc1nc(Cc2ccc(Cl)cc2)nc2ccccc12	A3A deaminase 47.8 | APOBEC3A confirm inactive | UDG A3A counter inactive
COc1ccc(CCn2c(N)c(C(=O)NCc3ccco3)c3nc4ccccc4nc32)cc1	none
Cc1cc(C)nc(/N=C2/NC(=O)CS2)n1	A3A deaminase 63.8 (no result: FN deposit inh) | APOBEC3A confirm inactive | UDG A3A counter inactive
COC(=O)COc1ccccc1/C=C1/NC(=O)NC1=O	none
Cc1ccc(NC(=O)c2c(-c3ccccc3Cl)noc2C)nc1	none
CCc1nn(CCCC(=O)N2CCC(C)CC2)c(=O)c2cc3occc3n12	A3A deaminase 40 | APOBEC3A confirm inactive | UDG A3A counter inactive
C[C@H](CO)N1C[C@H](C)[C@@H](CN(C)Cc2ccccn2)Oc2ncc(C3=CCCCC3)cc2C1=O	none (no result: ABHD5-PLIN5 inh, A3A deaminase, A3G deaminase)
C[C@H](CO)N1C[C@H](C)[C@H](CN(C)Cc2cncnc2)Oc2cc(-c3cccnc3)ccc2S1(=O)=O	none (no result: ABHD5-PLIN5 inh, A3A deaminase, A3G deaminase)
CN1CCN(C(=O)C[C@@H]2CC[C@H]3[C@@H](COc4ccc(NC(=O)c5cccs5)cc4C(=O)N3C)O2)CC1	none (no result: ABHD5-PLIN5 inh, A3A deaminase, A3G deaminase)
O=C1[C@H](Cc2ccc(C(F)(F)F)cc2)CCn2cc(nn2)COC[C@H]2CCCCN12	none (no result: ABHD5-PLIN5 inh, A3A deaminase, A3G deaminase)
CC(C)CN(C(=O)CCCc1nc2ccccc2c(=O)[nH]1)c1c(N)n(Cc2ccccc2)c(=O)[nH]c1=O	A3A deaminase 42.2 | APOBEC3A confirm inactive
CC[n+]1c(C)n(C)c2cc(S(=O)(=O)N(C)C)ccc21	A3A deaminase 81.5 | APOBEC3A confirm 77.4 | UDG A3A counter inactive
CO[C@@H]1CN(C)C(=O)c2ccc(NS(C)(=O)=O)cc2OC[C@H](C)N(C(=O)C2CCCC2)C[C@H]1C	none (no result: ABHD5-PLIN5 inh, A3A deaminase, A3G deaminase)
O=C1N=C(N2CCCC2C(=O)O)S/C1=C\c1ccco1 (configuration not stated)	A3A deaminase 43.7 (no result: FN deposit inh) | APOBEC3A confirm 19.2 | UDG A3A counter inactive
COCCn1c(C)cc(C(=O)COC(=O)c2cc3c(s2)CCC3)c1C	A3A deaminase 43 | APOBEC3A confirm 27 | UDG A3A counter inactive
O=C(NCC1COc2ccccc2O1)c1cc(S(=O)(=O)N2CCOCC2)c(Cl)cc1Cl (configuration not stated)	A3A deaminase 41.9 | APOBEC3A confirm inactive
COc1ccc(NC(=O)CN2C(=O)S/C(=C/c3cccn3-c3ccc(C(=O)O)cc3)C2=O)cc1	A3A deaminase 63.5 (no result: FN deposit inh) | APOBEC3A confirm 57.3
CC(C)[N+](C)(C)CC#CC(O)(c1ccccc1)c1ccccc1	A3A deaminase 65.2 | APOBEC3A confirm 73.0 | UDG A3A counter inactive
CCc1cnc(N2[C@H](CO)[C@@H](c3ccccc3-c3ccccc3C)[C@@H]2C#N)s1	none (no result: ABHD5-PLIN5 inh, A3A deaminase, A3G deaminase)
CC(=O)Nc1ccc(OCc2cccc([N+](=O)[O-])c2)cc1	none
CNC[C@@H]1OCCCC[C@H](C)Oc2ccc(NS(=O)(=O)c3ccc(F)cc3)cc2C(=O)N([C@@H](C)CO)C[C@H]1C	none (no result: ABHD5-PLIN5 inh, A3A deaminase, A3G deaminase)
CC(C)C(CO)N1CCN(Cc2ccccc2)CCC1=O (configuration not stated)	A3A deaminase 61.4 | APOBEC3A confirm 51.3 | UDG A3A counter inactive
COCCCNC(=O)c1ccccc1N(Cc1ccccc1)S(=O)(=O)c1ccccc1	A3A deaminase 54.6 | APOBEC3A confirm inactive
O=C(NCC1CCCO1)c1ccccc1 (configuration not stated)	none
